Measured values: ChEMBL document CHEMBL1135567, “Synthesis and structure-activity relationships of an orally available and long-acting analgesic peptide, N(alpha)-amidino-Tyr-D-Arg-Phe-MebetaAla-OH (ADAMB)” (J Med Chem, 2002)

Legend:
[1] = system: Mus musculus; test: (§1) In vivo antinociceptive activity expressed as ED50 administered perorally for tail pressure test; conditions: po
[2] = system: Mus musculus; test: as §1; conditions: po; remark: listed apart in the source
[3] = Ratio of ED50 value administered subcutaneously to that of perorally.; assay type: functional
Method in brief: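 Mouse tail pressure test ED50 values obtained after sc and po dosing by Litchfield–Wilcoxon at peak activity. The sc ED50 divided by the po ED50 is expressed as a percentage.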

[4] = system: Mus musculus; test: In vivo antinociceptive activity expressed as ED50 administered perorally for tail pressure test in mice; conditions: po

Q: Which results are given for CN1CC[C@]23c4c5ccc(O)c4O[C@H]2[C@@H](O)C=C[C@H]3[C@H]1C5 [MORPHINE]?
A: ED50 [1]: 15 mg/kg; ED50 [2]: 1.7 mg/kg; Ratio [3]: 15; ED50 [4]: 3.3 mg/kg
